The subject of one data set is A549. The data set can be described thus: Cytotoxicity against human A549 cells assessed as inhibition of cell growth after 72 hrs by MTS assay. The conditions noted are these: A549, 72 h. Type of data set: functional, cell-based. In short, it runs like this: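 A549 cells exposed to each peptide for 72 h; growth read by MTS assay. IC50 taken as the concentration giving 50% growth inhibition, n = 3.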
A general note: Tetrazolium assays rely on reduction of a dye to a coloured formazan, in cell work by metabolically active cells.

Data set [1] is described as follows: Permeability of the compound in pH 7.4 phosphate buffer solution after 4 hrs by LC-MS/MS based PAMPA assay. Type of data set: ADME. The conditions noted are these: read-out: permeability. In short, it runs like this: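 PAMPA run at pH 7.4, under the in vitro bioassay conditions.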
For orientation: The PAMPA barrier holds no transporters, so it reflects passive diffusion.

Data set [2] is described as follows: Protein binding in 10% fetal bovine serum at 1 uM after 4 hrs in presence of cell culture medium by rapid equilibrium dialysis based LC-MS/MS analysis. Type of data set: ADME, cell-free, Bos taurus. The conditions noted are these: cattle, 10% fetal bovine serum in cell culture medium; read-out: PB (converted). In short, it runs like this:
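Peptides tested in cell culture medium supplemented with 10% (v/v) fetal bovine serum. The ratio of unbound peptide was determined.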

pIC50: −log10 of the molar value.

Consider 11 molecules from ChEMBL document CHEMBL4145558, “Structure-Activity Relationship Study on Odoamide: Insights into the Bioactivities of Aurilide-Family Hybrid Peptide-Polyketides” (ACS Med Chem Lett, 2018).

One may read the pIC50 as the negative decadic logarithm of the IC50, by convention in mol/L.

For the molecule `CCC[C@H](C)[C@H]1OC(=O)[C@H](C)N(C)C(=O)[C@H]([C@@H](C)CC)NC(=O)CN(C)C(=O)[C@@H](Cc2ccccc2)NC(=O)[C@H](C)NC(=O)[C@@H]([C@@H](C)CC)OC(=O)/C(C)=C/C[C@H](O)[C@@H]1C`, the pIC50 in the data set on A549 is 8.27.
As for `CCC[C@H](C)[C@H]1OC(=O)[C@H](C)N(C)C(=O)[C@H]([C@@H](C)CC)NC(=O)CNC(=O)[C@@H](Cc2ccccc2)N(C)C(=O)[C@H](C)NC(=O)[C@@H]([C@@H](C)CC)OC(=O)/C(C)=C/C[C@H](O)[C@@H]1C`, the negative-log IC50 (pIC50) in the data set with A549 was 7.51. Further, the Papp at 4 h in data set [1] is more than 1 ×10⁻⁶ cm/s.
On to `CCC[C@H](C)[C@H]1OC(=O)[C@H](C)N(C)C(=O)[C@H]([C@@H](C)CC)NC(=O)CN(C)C(=O)[C@@H](Cc2ccccc2)N(C)C(=O)[C@H](C)NC(=O)[C@@H]([C@@H](C)CC)OC(=O)/C(C)=C/C=C/[C@@H]1C`, for which the pIC50 with A549 was 7.55.
As to `CCC[C@H](C)[C@H]1OC(=O)[C@H](C)N(C)C(=O)[C@H]([C@@H](C)CC)NC(=O)CN(C)C(=O)[C@@H](Cc2ccccc2)N(C)C(=O)[C@H](C)NC(=O)[C@@H]([C@@H](C)CC)OC(=O)/C(C)=C/C[C@H](OC)[C@@H]1C`, in the data set on A549, the negative-log IC50 (pIC50) was 8.37. For the same molecule, the Papp at 4 h in data set [1] is more than 1 ×10⁻⁶ cm/s. Further, the fraction unbound at 4 h, 1 µM in data set [2] is 0.028.
Turning to `CCC[C@H](C)[C@@H](O)[C@@H](C)[C@@H]1C/C=C(\C)C(=O)O[C@H]([C@@H](C)CC)C(=O)N[C@@H](C)C(=O)N(C)[C@H](Cc2ccccc2)C(=O)N(C)CC(=O)N[C@@H]([C@@H](C)CC)C(=O)N(C)[C@@H](C)C(=O)O1`, the pIC50 in the data set with A549 was 8.35.
As for `CCC[C@H](C)[C@H]1OC(=O)[C@H](C)N(C)C(=O)[C@H]([C@@H](C)CC)NC(=O)CN(C)C(=O)[C@@H](Cc2ccccc2)N(C)C(=O)[C@H](C)NC(=O)[C@@H]([C@@H](C)CC)OC(=O)/C(C)=C/C[C@H](O)[C@@H]1C`, the pIC50 in the data set with A549 was 8.38. Moreover, the Papp at 4 h in data set [1] is more than 1 ×10⁻⁶ cm/s. The fraction unbound at 4 h, 1 µM in data set [2] was 0.241.
`CCC[C@H](C)[C@H]1OC(=O)[C@H](C)N(C)C(=O)[C@@H]([C@@H](C)CC)NC(=O)CN(C)C(=O)[C@@H](Cc2ccccc2)N(C)C(=O)[C@H](C)NC(=O)[C@@H]([C@@H](C)CC)OC(=O)/C(C)=C/C[C@H](O)[C@@H]1C`: in the data set with A549, the pIC50 is 6.19.
For the molecule `CCC[C@H](C)[C@H]1OC(=O)[C@H](C)N(C)C(=O)[C@H]([C@@H](C)CC)NC(=O)CCN(C)C(=O)[C@@H](Cc2ccccc2)N(C)C(=O)[C@H](C)NC(=O)[C@@H]([C@@H](C)CC)OC(=O)/C(C)=C/C[C@H](O)[C@@H]1C`, in the data set with A549, the pIC50 was 7.13. Besides, the Papp at 4 h in data set [1] was more than 1 ×10⁻⁶ cm/s.
Consider `CCC[C@H](C)[C@H]1OC(=O)[C@@H](C)N(C)C(=O)[C@H]([C@@H](C)CC)NC(=O)CN(C)C(=O)[C@@H](Cc2ccccc2)N(C)C(=O)[C@H](C)NC(=O)[C@@H]([C@@H](C)CC)OC(=O)/C(C)=C/C[C@H](O)[C@@H]1C`, for which the pIC50 with A549 is 8.72. Moreover, in data set [1], the Papp at 4 h is more than 1 ×10⁻⁶ cm/s. The fraction unbound at 4 h, 1 µM in data set [2] was 0.145.
`CCC[C@H](C)[C@H]1OC(=O)[C@H](C)N(C)C(=O)[C@H]([C@@H](C)CC)NC(=O)CN(C)C(=O)[C@H](Cc2ccccc2)N(C)C(=O)[C@H](C)NC(=O)[C@@H]([C@@H](C)CC)OC(=O)/C(C)=C/C[C@H](O)[C@@H]1C`: the pIC50 in the data set on A549 was 7.32.
On to `CCC[C@H](C)[C@H]1OC(=O)[C@H](C)N(C)C(=O)[C@H]([C@@H](C)CC)NC(=O)CN(C)C(=O)[C@@H](Cc2ccccc2)N(C)C(=O)[C@@H](C)NC(=O)[C@@H]([C@@H](C)CC)OC(=O)/C(C)=C/C[C@H](O)[C@@H]1C`, for which, in the data set with A549, the pIC50 was 5.81. The Papp at 4 h in data set [1] was more than 1 ×10⁻⁶ cm/s.
